Experimental data gathered from unrelated publications.
Lines come from different studies, so protocols differ.
Mode: inhibitor
CA12: Carbonic anhydrase 12 (CA12, Homo sapiens, UniProt O43570)
DRD3: D(3) dopamine receptor (DRD3, Homo sapiens, UniProt P35462)
USP51: Ubiquitin carboxyl-terminal hydrolase 51 (USP51, Homo sapiens, UniProt Q70EK9)
SLC6A3: Sodium-dependent dopamine transporter (SLC6A3, Homo sapiens, UniProt Q01959)

target	assay	system	conditions	inhibition	SMILES
CA12	enzyme activity, absorbance		1 µM	58.2%	CCOC(=O)C1CSc2[nH]c(=O)sc2C1c1cn(-c2ccccc2)nc1-c1ccc(OC)cc1 (stereo not drawn)
DRD3	enzyme activity		10 µM	22.8%	COc1ccc(S(N)(=O)=O)cc1C(=O)NCCCN1CCN(c2ccccc2C)CC1
CA12	enzyme activity, absorbance		100 µM	75%	O=C1NC(=S)C(=Cc2cn(-c3ccccc3)nc2-c2ccc(Br)cc2)S1
USP51	enzyme activity		5 µM	99%	O=C(O)c1cc(O)c(O)c(O)c1
CA12	enzyme activity, absorbance		1 µM	55.8%	CCOC(=O)C1CSc2[nH]c(=O)sc2C1c1cn(-c2ccccc2)nc1-c1ccc(Br)cc1 (stereo not drawn)
DRD3	enzyme activity		10 µM	42.5%	O=C1C2CCCN2C(=O)N1CCCCN1CCN(c2cccc(C(F)(F)F)c2)CC1 (stereo not drawn)
SLC6A3	transporter uptake	HEK293	1 µM	62.6%	Clc1ccc(C(c2ccc(Cl)cc2)c2nnnn2CCCCN2CCC(Cc3ccc(Cl)c(Cl)c3)CC2)cc1
CA12	enzyme activity, absorbance		1 µM	73.2%	CCOC(=O)C1CSc2[nH]c(=O)sc2C1c1cn(-c2ccccc2)nc1-c1ccc(Cl)cc1 (stereo not drawn)
DRD3	enzyme activity		10 µM	0%	O=c1oc2cc(OCC(O)CN3CCN(c4ccc(F)cc4)CC3)ccc2c2c1CCC2 (stereo not drawn)
CA12	enzyme activity, absorbance		1 µM	56.2%	Cc1ccc(-c2nn(-c3ccccc3)cc2C2c3sc(=O)[nH]c3SC3C(=O)N(c4ccccc4)C(=O)C32)cc1 (stereo not drawn)
USP51	enzyme activity		5 µM	24%	Nc1ncnc2c1ncn2[C@@H]1O[C@H](CO)[C@@H](O)[C@H]1O
CA12	enzyme activity, absorbance		0.1 µM	27.5%	CCOC(=O)C1CSc2[nH]c(=O)sc2C1c1cn(-c2ccccc2)nc1-c1ccccc1 (stereo not drawn)
USP51	enzyme activity		5 µM	14%	O=C1c2cccc(O)c2C(=O)c2c(O)cccc21
DRD3	enzyme activity		10 µM	-12.1%	Cc1ccccc1OCC(O)CN1CCN(CC(O)COc2ccccc2C)CC1 (stereo not drawn)
CA12	enzyme activity, absorbance		0.1 µM	40.6%	N#CC1CSc2[nH]c(=O)sc2C1c1cn(-c2ccccc2)nc1-c1ccc(Br)cc1 (stereo not drawn)
SLC6A3	transporter uptake	HEK293	1 µM	69%	Clc1ccc(C(c2ccccc2)c2nnnn2CCCCN2CCC(CCCc3ccccc3)CC2)cc1 (stereo not drawn)
DRD3	enzyme activity		10 µM	5.54%	CC(=O)Nc1ccc(N2C(=O)CC(NCCc3ccccc3)C2=O)cc1 (stereo not drawn)
CA12	enzyme activity, absorbance		10 nM	11.9%	CCOC(=O)C1CSc2[nH]c(=O)sc2C1c1cn(-c2ccccc2)nc1-c1ccc(C)cc1 (stereo not drawn)
SLC6A3	transporter uptake	HEK293	1 µM	67.7%	Clc1ccc(CC2CCN(CCCCn3nnnc3C(c3ccccc3)c3ccccc3)CC2)cc1Cl
USP51	enzyme activity		5 µM	48%	CN1C(=O)/C(=C2/C(=O)Nc3ccccc32)c2ccccc21
DRD3	enzyme activity		10 µM	63.4%	O=C1C2CCCN2C(=O)N1CCCCN1CCN(c2cccc(Cl)c2)CC1 (stereo not drawn)
SLC6A3	transporter uptake	HEK293	1 µM	33.1%	Fc1ccc(C(c2ccc(F)cc2)c2nnnn2CCCN2CCC(CCCc3ccccc3)CC2)cc1
USP51	enzyme activity		5 µM	43%	CC(C)Oc1ccc2c(=O)c(-c3ccccc3)coc2c1
DRD3	enzyme activity		10 µM	-24.9%	Cc1[nH]n(-c2ccc([N+](=O)[O-])cc2)c(=O)c1C=NCCN1CCN(C(=O)c2cccc(F)c2)CC1
USP51	enzyme activity		5 µM	51%	COc1cc2c(cc1OC)-c1cc3ccc(OC)c(OC)c3c[n+]1CC2
DRD3	enzyme activity		10 µM	-20.3%	COc1ccccc1N1CCN(CC(O)Cn2cnc3c2c(=O)n(C)c(=O)n3C)CC1 (stereo not drawn)
USP51	enzyme activity		5 µM	31%	O=C(O)CC(O)C(=O)O (stereo not drawn)
SLC6A3	transporter uptake	HEK293	1 µM	92.3%	Fc1ccc(C(c2ccc(F)cc2)c2nnnn2CCCCN2CCC(Cc3ccccc3)CC2)cc1
USP51	enzyme activity		5 µM	20%	CC[C@H]1CN2CCc3cc(OC)c(OC)cc3[C@@H]2C[C@@H]1C[C@H]1NCCc2cc(OC)c(OC)cc21
SLC6A3	transporter uptake	HEK293	1 µM	74.6%	Clc1ccc(C(c2ccccc2)c2nnnn2CCCCN2CCC(CCc3ccccc3)CC2)cc1 (stereo not drawn)
